Source: PubChem (The Scripps Research Institute Molecular Screening Center)
ASAP1 inh – inhibitors of human ASAP1 ArfGAP activity; Q9ULH1; ASAP1-stimulated ARF1 GTP hydrolysis, GDP FP detection; inhibition, % at 16.5 µM; actives 0.19% (n = 360,000); in the data active = inhibition above about 25%
DDE Tn6 FP inh – disrupts Tn6 cyclic peptide binding to fibrin D-Dimer-E complex; Fibrin DD(E) TRITC-Tn6 fluorescence polarization displacement; inhibition, % at 8.3 µM; actives 0.21% (n = 370,000);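 active = inhibition above a per-campaign cutoff: mean of compounds within control limits plus 3 SD, cut at about 15% in these data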
Target sequence (P02675 whole entry, looked up): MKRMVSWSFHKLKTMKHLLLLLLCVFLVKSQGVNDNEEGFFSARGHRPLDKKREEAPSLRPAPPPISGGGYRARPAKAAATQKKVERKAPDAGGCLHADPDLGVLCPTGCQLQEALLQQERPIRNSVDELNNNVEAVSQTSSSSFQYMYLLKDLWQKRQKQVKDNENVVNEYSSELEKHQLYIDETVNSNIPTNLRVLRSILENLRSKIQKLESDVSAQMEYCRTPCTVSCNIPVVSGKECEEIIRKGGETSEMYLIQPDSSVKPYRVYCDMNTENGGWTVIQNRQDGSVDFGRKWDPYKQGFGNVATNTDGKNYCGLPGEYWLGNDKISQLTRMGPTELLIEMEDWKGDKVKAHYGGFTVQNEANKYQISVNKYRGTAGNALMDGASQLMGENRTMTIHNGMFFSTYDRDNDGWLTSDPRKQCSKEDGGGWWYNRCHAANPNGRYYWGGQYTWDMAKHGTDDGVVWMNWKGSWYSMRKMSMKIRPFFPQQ
ARFGAP1 inhibitor – inhibits rat ARF GTPase activating protein 1 | Q62848 | Arfgap1-stimulated ARF1 GTP hydrolysis, GDP FP detection | inhibition, % at 16.5 µM | actives 0.26% (n = 360,000) | AID 651572;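 active = inhibition above a per-plate limit, mean inhibition of low control wells plus 3 SD, cut at about 25% in these data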
Target sequence (Q62848 1-136 limits assumed): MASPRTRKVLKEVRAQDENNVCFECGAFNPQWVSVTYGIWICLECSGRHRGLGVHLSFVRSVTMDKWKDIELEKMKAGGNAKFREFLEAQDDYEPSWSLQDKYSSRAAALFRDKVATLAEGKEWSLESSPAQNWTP
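System: truncated rat Arfgap1 GAP domain / Medium: HEPES-based buffer, pH 7.5 / Also added: N-terminally truncated human ARF1-GTP substrate / Incubation: enzyme reaction 120 min at 25 °C after 20 min preincubation / Measured by: FP of antibody-bound GDP Alexa 633 tracer, ex 620/em 688 nm / Replicates: singlicate, each compound tested once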
DDE Tn7 FP inh – inhibitors of Tn7 peptide binding to human fibrin DD(E) | actives 0.13% (n = 370,000) | inhibition, % at 8.3 µM | FP displacement of FITC-Tn7 peptide from fibrin DD(E); 0% = median of compound wells per plate;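 active = inhibition above the mean of compounds falling within the control limits plus 3 SD of them, cut at about 14% in these data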
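Assay system: human fibrin DD(E). Input: DD(E) 2 µM final. Medium: Tris buffer with calcium and detergent, pH 7.8. Compound dosing: single point at 8.3 µM. Timing: 10 min plus 3 h, room temperature. Technique: fluorescence polarization of the labelled Tn7 tracer. Read-out: percent inhibition. Replicates: singlicate testing.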
ASAP1 inh confirm – confirmation of human ASAP1 inhibitors | actives 37% (n = 620) | inhibition, % at 16.5 µM | ASAP1-stimulated Arf1 GTPase, GDP fluorescence polarization | AID 624431 | shares compounds with ASAP1 inh;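 active = mean inhibition over triplicates exceeds the hit threshold derived for the earlier primary screening run, cut at about 25% in these data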
Each line names hits and unclear results; the compound was inactive in the other large screens (follow-up assays come after a bar, where shown). Hits are enriched below; roughly 0.74% of the tested compounds scored in any of these assays.

CCOC(=O)C1=C(CSc2nc(-c3ccccc3)ccc2C#N)OC(N)=C(C#N)C1c1ccccc1 (centres undefined)	ASAP1 inh 27.1 | ASAP1 inh confirm inactive
COc1ccc(OC)c2cc3ccccc3cc12	DDE Tn7 FP inh 18.0
Cc1ccc(/C=N/NC(=O)CCCOc2ccc(Cl)cc2Cl)cc1[N+](=O)[O-]	ASAP1 inh 50.0 | ASAP1 inh confirm 36.9
CC1=C/C(=C(\c2cc(C)c(O)c(Br)c2)c2ccccc2S(=O)(=O)O)C=C(Br)C1=O	ARFGAP1 inhibitor 30.2
COc1ccc(C2=Nn3c(nnc3-c3cccnc3)SC2)cc1OC	none
O=C(CSc1ccc(C(F)(F)F)cc1[N+](=O)[O-])Nc1ccccc1	ASAP1 inh 31.5
COC(=O)[C@H](Cc1ccccc1)N[C@H](c1ccc(OC)cc1)[C@@H](O)Cc1ccccc1	none
Cc1nnc(NC(=O)CSc2ncnc3c2cnn3-c2ccccc2C)s1	none
COc1cc(N2CCC(O)CC2)ccc1Nc1cc(Nc2ccccc2S(=O)(=O)C(C)C)c2cc[nH]c2n1	none
Cc1ccc(N2C(=O)[C@@H]3[C@H](C2=O)C2c4ccccc4C=CN2[C@@H]3C(=O)c2ccco2)cc1 (some centres undefined)	ASAP1 inh 26.0
O=C(c1ccco1)[C@@H]1[C@@H]2C(=O)N(c3ccccc3)C(=O)[C@@H]2C2c3ccccc3C=CN21 (some centres undefined)	ASAP1 inh 34.1
O=C(O)Cn1nc(-c2ccc(F)cc2)oc1=O	none
O=C(COc1ccc(/C=N/NC(=O)c2ccncc2)cc1)Nc1cccc([N+](=O)[O-])c1	ASAP1 inh 29.1 | ASAP1 inh confirm inactive
O=C(Nc1cccnc1)c1ccc(CSc2ccc(Cl)cc2)o1	none
COC(=O)c1cc(NC(=O)CC2SC(=Nc3ccccc3)N(CCc3c[nH]c4ccccc34)C2=O)cc(C(=O)OC)c1 (centres undefined)	ASAP1 inh 27.6
COc1ccc(/C=N/Nc2ccc([N+](=O)[O-])cc2)cc1O	ASAP1 inh 25.1 | ASAP1 inh confirm 31.4
OCCNc1nc(Nc2ccc(Br)cc2)nc2ccccc12	ASAP1 inh 25.7
CCc1c(-c2cccc(F)c2)ncn1CCc1ccccc1OC	none
Cc1cc2ncn(S(=O)(=O)N3CCOCC3)c2cc1C	none
COc1ccc(N2C(=O)[C@@H]3[C@H](C2=O)[C@H](C(C)=O)N2c4ccccc4C=C[C@@H]32)cc1	none
O=c1ccc2cc3c4c(c2o1)CCCN4CCC3	DDE Tn7 FP inh 22.9
CC(=O)N1CCc2c(sc(NC(=O)c3ccc([N+](=O)[O-])o3)c2C(N)=O)C1	ARFGAP1 inhibitor 27.0
CC1=CC(c2ccccc2)n2nc(NS(=O)(=O)c3ccc(C)cc3)nc2N1 (centres undefined)	none
Cc1ccccc1-c1ccc2c(c1)[C@@H]1C[C@H]3[C@@H](CN1CC2)[C@H](C)ON3C	none
COc1ccc(/C=N/Nc2ccc([N+](=O)[O-])cc2)cc1Cn1cc([N+](=O)[O-])cn1	none
COc1ccc2c3c(cccc13)C(=O)CC2	DDE Tn6 FP inh 36.1, DDE Tn7 FP inh 21.1
O=C(Nc1ccc2oc(=O)ccc2c1)c1ccc(-c2ccc(Cl)cc2)o1	ASAP1 inh 48.4 | ASAP1 inh confirm 68.6
CN(CCO)C(=O)c1nc[nH]c1C(=O)N1CCN(c2ccccc2)CC1	none
COc1cc2c(cc1NC(=O)c1cccnc1)oc1ccccc12	none
COc1ccc2cc3c(N)nn(C(=O)c4ccc(Cl)c([N+](=O)[O-])c4)c3nc2c1	ASAP1 inh 72.7 | ASAP1 inh confirm 118.0
Fc1ccc2nc(-c3ccc(CN4CCC5(CC4)CNc4ccccc45)cc3)c(-c3ccccc3)nc2c1	none
COc1ccc(/C=C2\Oc3cc(OC(=O)N4CCOCC4)ccc3C2=O)cc1	ASAP1 inh 32.6 | ASAP1 inh confirm 70.0
O=C(CN1C2CCCC1CC(NC(=O)C1CCCCC1)C2)Nc1ccccc1C(F)(F)F (centres undefined)	none
COc1ccc([C@H]2C[C@H](n3cc(COC(=O)c4ccccc4)nn3)[C@@H](O)CN2C(=O)C2CCCCC2)cc1	none
CCOC(=O)Nc1ccc(NCc2ccc(F)cc2)nc1N	DDE Tn7 FP inh 22.8
COC(=O)[C@]12C[C@H](CC(=O)NCC34CC5CC(CC(C5)C3)C4)C(=O)N(Cc3ccccc3)C1=C[C@H](C(C)C)O[C@@H]2C1CC1	none
C=CCCC1CN(Cc2ccc(OC)cc2)S(=O)(=O)c2c(NCc3cc(OC)c(OC)c(OC)c3)cccc2O1 (centres undefined)	none
Cc1cc(NC(=O)CSc2nnc(-c3ccoc3C)n2N)no1	none
Cc1cc(Br)cn2c(Cc3ccccc3C(F)(F)F)c(-c3ccco3)nc12	none
NC1=C(Br)C(=O)c2ncccc2C1=O	ASAP1 inh 28.5
COC(=O)C1CN(C2CC2)CCS(=O)(=O)N1Cc1cn(Cc2ccc(OC)cc2)nn1 (centres undefined)	none (no result: ASAP1 inh, ARFGAP1 inhibitor)
COc1cccc(-c2ccc3c(c2)O[C@H](CN(C)C(=O)c2ccccc2F)[C@H](C)CN([C@H](C)CO)S3(=O)=O)c1	ASAP1 inh 25.1 | ASAP1 inh confirm inactive
Cc1ccc(C(=O)NCCC2=CCCCC2)cc1S(=O)(=O)N1CCCCC1	ASAP1 inh 27.9 | ASAP1 inh confirm inactive
Nc1cccc(N2C(=O)c3cccc4c(N)ccc(c34)C2=O)c1	DDE Tn7 FP inh 30.0
C=CCN=C1NC(c2ccc(F)cc2)C(C(=O)OC)=C(C)N1Cc1ccccc1C(F)(F)F (centres undefined)	ASAP1 inh 24.7 | ASAP1 inh confirm inactive
COc1ccc(/C=N/NC(=O)c2nc(-c3ccccc3)cc(-c3ccccc3)n2)cc1O	ASAP1 inh 25.9 | ASAP1 inh confirm 32.4
CC1OC(CC(=O)O)CC2=C1C(=O)c1c(O)cccc1C2=O (centres undefined)	ASAP1 inh 47.0
O=C(Nc1cccc2[nH]ncc12)NS(=O)(=O)c1ccccc1	DDE Tn6 FP inh 59.6
COc1cc2oc3ccc(C#Cc4ccccn4)cc3c(=O)c2cc1OC	ASAP1 inh 31.0 | ASAP1 inh confirm 40.1
Cn1c(=O)c(N)c2c3c(c(Br)ccc31)C(=O)c1ccccc1-2	DDE Tn6 FP inh 16.3
Cc1ccc2nc(CN(C)C(=O)[C@@H](Cc3ccccc3)NC(=O)[C@H]3O[C@@H](n4cnc(C(N)=O)n4)[C@H](O)[C@@H]3O)[nH]c2c1	none
Cn1c(N)c(C(C[N+](=O)[O-])c2ccccc2Cl)c(=O)n(C)c1=O (centres undefined)	ASAP1 inh 56.2 | ASAP1 inh confirm inactive
CC(=O)Nc1ccc(S(=O)(=O)Nc2cccc3[nH]ncc23)cc1	none
CC(C)=CCn1c2ccc(NC(=O)Nc3cccnc3)cc2c(=O)n1C	ASAP1 inh 24.8 | ASAP1 inh confirm inactive
